Assays:
[1] = system: HCT-116; assay: Cytotoxicity against human HCT116 cells assessed as growth inhibition at 5 ug/ml by MTT assay; format: functional; conditions: read-out: GI
In short: (§1)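 Single-concentration MTT screen at 5 µg/mL across SF-295 (glioblastoma), OVCAR-8 (ovary) and HCT-116 (colon) cells. Read-out is percent growth inhibition, reported with sd.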

[2] = system: SF-295; assay: Cytotoxicity against human SF295 cells assessed as growth inhibition at 5 ug/ml by MTT assay; format: functional; conditions: read-out: GI; in short: as §1
[3] = system: OVCAR-8; assay: Cytotoxicity against human OVCAR8 cells assessed as growth inhibition at 5 ug/ml by MTT assay; format: functional; conditions: read-out: GI; in short: as §1
[4] = system: HL-60; assay: Cytotoxicity against human HL60 cells assessed as growth inhibition by MTT assay; format: functional, cell-based
In short: (§2)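 Dose-response on HCT-116, OVCAR-8, HL-60 (leukemia) and SF-295 cells, with doxorubicin as positive control. IC50 is taken as the concentration inducing 50% inhibition of cell growth. Data come from three independent experiments, each run in triplicate.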

[5] = system: SF-295; assay: Cytotoxicity against human SF295 cells assessed as growth inhibition by MTT assay; format: functional, cell-based; in short: as §2
[6] = system: HCT-116; assay: Cytotoxicity against human HCT116 cells assessed as growth inhibition by MTT assay; format: functional, cell-based; in short: as §2
[7] = system: OVCAR-8; assay: Cytotoxicity against human OVCAR8 cells assessed as growth inhibition by MTT assay; format: functional, cell-based; in short: as §2

| Structure (SMILES) | inhibition of growth at 5 µg/mL [1] [%] | inhibition of growth at 5 µg/mL [2] [%] | inhibition of growth at 5 µg/mL [3] [%] | IC50 [4] [µM] | IC50 [5] [µM] | IC50 [6] [µM] | IC50 [7] [µM] |
| --- | --- | --- | --- | --- | --- | --- | --- |
| COc1ccc(OC)c(/C=N/Nc2cnc3ccccc3n2)c1 | 0 | 44.6 | 18.5 | – | – | – | – |
| COc1cccc(OC)c1/C=N/Nc1cnc2ccccc2n1 | 19.4 | 44.7 | 25.1 | – | – | – | – |
| COc1ccc(/C=N/Nc2cnc3ccccc3n2)cc1OC | 22.3 | 16.5 | 17.6 | – | – | – | – |
| COc1cc(/C=N/Nc2cnc3ccccc3n2)cc(OC)c1OC | 20.7 | 60.1 | 38.8 | – | – | – | – |
| CCOc1cccc(/C=N/Nc2cnc3ccccc3n2)c1 | 1.29 | 7.19 | 41.2 | – | – | – | – |
| CCOc1ccc(/C=N/Nc2cnc3ccccc3n2)cc1 | 17.6 | 12.3 | 50.3 | – | – | – | – |
| Cc1ccc(/C=N/Nc2cnc3ccccc3n2)c(O)c1 | 17.4 | 59.9 | 31.5 | – | – | – | – |
| Cc1ccc(O)c(/C=N/Nc2cnc3ccccc3n2)c1 | 13.7 | 38.4 | 25.4 | – | – | – | – |
| COc1ccc(/C=N/Nc2cnc3ccccc3n2)c(O)c1 | 83.1 | 66.4 | 80.9 | 4.19 | 15.7 | 14.2 | 7.55 |
| O=[N+]([O-])c1ccc(O)c(/C=N/Nc2cnc3ccccc3n2)c1 | 92.1 | 78.5 | 95.6 | 1.75 | 2.11 | 4.32 | 2.84 |
| O=[N+]([O-])c1cc(/C=N/Nc2cnc3ccccc3n2)ccc1Cl | 20.6 | 36.8 | 9 | – | – | – | – |
| Oc1ccc(/C=N/Nc2cnc3ccccc3n2)cc1Cl | 16.2 | 46.6 | 28.8 | – | – | – | – |
| COc1ccc(/C=N/Nc2cnc3ccccc3n2)c(Cl)c1O | 24.5 | 32.4 | 13.8 | – | – | – | – |
| C(=N\Nc1cnc2ccccc2n1)/c1ccccc1 | 18.4 | 3.37 | 34.5 | – | – | – | – |
| Fc1ccccc1/C=N/Nc1cnc2ccccc2n1 | 7.01 | 12.8 | 0 | – | – | – | – |
| Fc1cccc(/C=N/Nc2cnc3ccccc3n2)c1 | 10.8 | 8.36 | 5.59 | – | – | – | – |
| Clc1ccccc1/C=N/Nc1cnc2ccccc2n1 | 12.1 | 31.9 | 9.09 | – | – | – | – |
| Clc1cccc(/C=N/Nc2cnc3ccccc3n2)c1 | 0 | 33.2 | 0 | – | – | – | – |
| Clc1ccc(/C=N/Nc2cnc3ccccc3n2)cc1 | 10.2 | 44.5 | 41.7 | – | – | – | – |
| Clc1cccc(/C=N/Nc2cnc3ccccc3n2)c1Cl | 97.5 | 84.3 | 100 | 10.8 | 6.21 | 7.01 | 6.19 |
| Clc1cccc(Cl)c1/C=N/Nc1cnc2ccccc2n1 | 71.2 | 52 | 53.5 | – | – | – | – |
| Clc1ccc(/C=N/Nc2cnc3ccccc3n2)c(Cl)c1 | 16.5 | 28.5 | 4.9 | – | – | – | – |
| Clc1ccc(/C=N/Nc2cnc3ccccc3n2)cc1Cl | 0.5 | 37.8 | 0 | – | – | – | – |
| COc1cccc2c1C(=O)c1c(O)c3c(c(O)c1C2=O)C[C@@](O)(C(=O)CO)C[C@@H]3O[C@H]1C[C@H](N)[C@H](O)[C@H](C)O1 [DOXORUBICIN] | – | – | – | – | – | 0.23 | 0.488 |

From ChEMBL document CHEMBL3112521, “Design, synthesis and biological evaluation of (E)-2-(2-arylhydrazinyl)quinoxalines, a promising and potent new class of anticancer agents” (Bioorg Med Chem Lett, 2014)
